Hits are enriched below; roughly 1.9% of the tested compounds scored in any of these assays.
LEDGF integ inh: blockers of LEDGF/p75-dependent integrase strand transfer – biochemical, TR-FRET, high throughput, primary screen; AID 743269, 2014; TR-FRET IN-LEDGF/p75 DNA integration, Eu/Cy5; inhibition, % at 3.7 µM; 370,000 compounds, 0.64% hits; HIV-1 integrase (with human LEDGF/p75);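 active means inhibition above the screen-wide mean plus 3 SD, cut at about 13% in these data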;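 further: signal is the Cy5 over europium emission ratio at 671 and 618 nm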
Rin1-Abl PPI inh: inhibitors of Rin1-Abl protein binding, primary screen, biochemical, TR-FRET; inhibition, % at 7.35 µM; Tyrosine-protein kinase ABL1 (Homo sapiens) + Ras and Rab interactor 1 (Homo sapiens), …; 360,000 compounds, 0.4% hits; in the data active means inhibition above about 5%, passing the limit was not always enough
MBD2 DNA inh: inhibitors of MBD2 binding to methylated DNA, primary screen, biochemical, TR-FRET, DNA-binding domain, human; Methyl-CpG-binding domain protein 2 (Homo sapiens), Q9UBB5; inhibition, % at 4.4 µM; 370,000 compounds, 0.31% hits; MBD2 binding to methylated oligonucleotide; in the data active means inhibition above about 13%
Target sequence (Q9UBB5 whole entry, looked up, the tested form may be a part): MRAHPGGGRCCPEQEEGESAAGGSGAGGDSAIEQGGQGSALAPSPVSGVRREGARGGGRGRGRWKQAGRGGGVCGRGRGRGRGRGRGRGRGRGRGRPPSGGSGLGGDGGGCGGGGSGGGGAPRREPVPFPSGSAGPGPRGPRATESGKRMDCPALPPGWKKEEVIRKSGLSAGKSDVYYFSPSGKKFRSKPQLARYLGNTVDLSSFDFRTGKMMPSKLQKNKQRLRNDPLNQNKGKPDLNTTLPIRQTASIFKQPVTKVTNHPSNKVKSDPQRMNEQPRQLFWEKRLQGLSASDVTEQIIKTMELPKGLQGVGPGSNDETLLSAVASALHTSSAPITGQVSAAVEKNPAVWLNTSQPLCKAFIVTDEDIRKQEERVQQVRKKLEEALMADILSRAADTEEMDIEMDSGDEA
UHRF1 binding: UHRF1 methylated DNA binding inhibitors, primary screen, counter-screen for MBD2 inhibitor project, biochemical, TR-FRET, human UHRF1, single concentration; AID 687016, 2013; 370,000 compounds, 0.75% hits; E3 ubiquitin-protein ligase UHRF1 (Homo sapiens), Q96T88; inhibition, % at 4.4 µM; UHRF1 binding to methylated oligo; in the data active means inhibition above about 21%;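 further: UHRF1 SRA domain binding a hemimethylated CpG hairpin DNA probe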
TDP2 inh: human TDP2 enzyme inhibitors, primary screen, biochemical, epi absorbance, recombinant enzyme; T5PNP hydrolysis, p-nitrophenol absorbance 415 nm; 370,000 compounds, 0.34% hits; Tyrosyl-DNA phosphodiesterase 2 (Homo sapiens), O95551; AID 720702, 2013; inhibition, % at 12.8 µM;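 active means inhibition above the mean of all tested compounds plus 3 SD, set per campaign, cut at about 25% in these data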
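Test system: Human TDP2 enzyme | Reagent: 5 mM T5PNP | Compound dosing: 12.8 µM single point, 1% DMSO | Incubation: Enzyme reaction with compound for 2 h at 37 °C | Technique: p-Nitrophenol epi absorbance | Read-out: % inhibition relative to enzyme-containing and enzyme-free wells | Benchmarks: High control without enzyme, low control DMSO plus TDP2 | Replicates: Singlicate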
UHRF1 ctr MBD2: UHRF1 methylated DNA binding inhibitors, counter-screen for MBD2 inhibitor project, biochemical, TR-FRET, human UHRF1 | shares compounds with MBD2 DNA inh | UHRF1 binding to methylated oligonucleotide | inhibition, % at 4.4 µM | 1,000 compounds, 25% hits | AID 720530, 2013; in the data active means inhibition above about 21%;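 further: UHRF1 SRA domain binding a labeled hemimethylated CpG hairpin DNA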
MBD2 confirm: inhibitors of MBD2 binding to methylated DNA, confirmation, biochemical, TR-FRET, DNA-binding domain, human; shares compounds with MBD2 DNA inh; TR-FRET MBD2-DBD binding to methylated oligonucleotide; inhibition, % at 4.4 µM; 1,000 compounds, 26% hits
TDP2 inh conf: human TDP2 enzyme inhibitors, retest, confirmation, biochemical, epi absorbance, recombinant enzyme; shares compounds with TDP2 inh; absorbance read-out; inhibition, % at 12.8 µM; 1,100 compounds, 22% hits; AID 743263, 2014; in the data active means inhibition above about 25%
IN multimer up: HIV-1 IN multimer formation enhancers, counter-screen for LEDGF/p75 integration inhibitor project, biochemical, TR-FRET. 2,000 compounds, 17% hits. shares compounds with LEDGF integ inh. TR-FRET HIV-1 integrase multimerization. activation, % at 7.7 µM; in the data active means activation above about 8.9%
TRFRET interf: TR-FRET optical interference artefacts, confirmation, artefact control for LEDGF/p75-dependent integration inhibitor project, biochemical, HIV-1 IN multimerization; shares compounds with LEDGF integ inh; inhibition, % at 7.7 µM; TR-FRET optical interference counterscreen; 2,000 tested, under 10 active;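 active means inhibition above the mean over all tested compounds plus 3 SD, which no compound reached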
LEDGF integ conf: inhibitors of HIV-1 IN-LEDGF/p75 DNA integration, confirmation, biochemical, TR-FRET; inhibition, % at 3.7 µM; shares compounds with LEDGF integ inh; 2,000 compounds, 36% hits; AID 1053136, 2014; TR-FRET LEDGF/p75-dependent HIV-1 integration
Hits are given with their value; . = inactive; / = not tested or not shown. Unless noted, no stated cut-off is given here; in the data, active means inhibition above about 14%; inactive means the rest.

SMILES	LEDGF integ inh	Rin1-Abl PPI inh	MBD2 DNA inh	UHRF1 binding	TDP2 inh	UHRF1 ctr MBD2	MBD2 confirm	others
CCn1c(=O)cc(N2CCN(c3cccc(C(F)(F)F)c3)CC2)[nH]c1=O	.	/	.	.	.	/	/
Cc1cc(C(=O)COC(=O)c2ccc(F)cc2)c(C)n1C	.	.	.	.	.	/	/
OCc1cn(-c2ccccc2)nc1-c1ccco1	.	.	.	.	.	/	/
COc1ccc(/C=C2/C(=O)N(c3ccccc3)N=C2C)cc1Br	.	.	15	.	70	.	.	TDP2 inh conf=27
COc1ccc(NC(=O)c2cc(S(=O)(=O)N3CCCCC3)ccc2OC)cc1	.	.	.	.	.	/	/
Cc1c(N)cc(N)cc1C(=O)O	74	.	26	73	31	.	.	TDP2 inh conf=.;IN multimer up=.;TRFRET interf=.;LEDGF integ conf=.
O=C(O)c1ccc(N/N=C/C2=C(N3CCOCC3)C(=C\c3ccccc3)/CC2)cc1	54	.	19	51	.	.	.	IN multimer up=.;TRFRET interf=.;LEDGF integ conf=17
COc1ccc(CC(=O)OC(C)C(=O)NCc2ccc3c(c2)OCO3)cc1OC (configuration not stated)	.	.	.	.	44	/	/	TDP2 inh conf=.
COc1cc(/C=C/C=C2/CC/C(=C/C=C/c3ccc(O)c(OC)c3)C2=O)ccc1O	92	.	31	58	.	.	.	IN multimer up=26;TRFRET interf=.;LEDGF integ conf=54
O=C1NC(=S)S/C1=C\C=C\c1ccc([N+](=O)[O-])o1	81	.	74	94	30	90	47	TDP2 inh conf=.
Cc1cccc(Cn2cc(SCC(=O)Nc3nccs3)c3ccccc32)c1	.	.	30	.	.	.	.
Cc1[nH][nH]c(=O)c1C(c1cc(Br)ccc1O)c1c(C)[nH][nH]c1=O	.	.	53	.	30	.	.	TDP2 inh conf=.
Cc1cccc(C(=O)N[C@H]2CC[C@@]34CCCN3C(=O)CCC[C@H]4[C@H]2C)c1	.	/	.	.	.	/	/
COC(=O)[C@]12C[C@H](CC(=O)NCc3cccc(C(F)(F)F)c3)C(=O)N(Cc3cccc4ccccc34)C1=C[C@H](C(C)(C)C)O[C@@H]2C	.	/	25	.	.	.	.
O=C1OC(c2ccc(Cl)cc2)=N/C1=C\C=C\c1ccco1	36	.	14	40	.	.	.	IN multimer up=.;TRFRET interf=.;LEDGF integ conf=.
Cc1ccc(NC(=O)CSc2nnc(-c3ccccc3F)n2-c2ccccc2)c(C)c1	.	/	.	.	.	/	/
NC(=O)C1CCN(c2nc(-c3ccc(N)cc3)cs2)CC1	.	/	.	.	.	/	/
COc1cc(/C=C(\C#N)C(=O)c2ccc(O)c(O)c2)cc(I)c1O	90	.	22	58	.	.	.	IN multimer up=22;TRFRET interf=.;LEDGF integ conf=82
COC(=O)[C@]12C[C@H](CC(=O)NCc3ccccc3)C(=O)N(Cc3cccc4ccccc34)C1=C[C@H](C(C)(C)C)O[C@@H]2C	.	/	.	.	.	/	/
OC(c1ccc(F)cc1)c1ncc(-c2cccc3ccccc23)[nH]1 (configuration not stated)	.	.	.	.	.	/	/
O=C(O)c1cc(N2C(=O)C=CC2=O)cc(N2C(=O)C=CC2=O)c1	62	.	80	97	.	77	39	IN multimer up=.;TRFRET interf=.;LEDGF integ conf=53
CCOC(=O)C(C)N1C(=O)S/C(=C\c2ccc(-c3ccccc3C(=O)O)o2)C1=O (configuration not stated)	18	.	31	55	.	49	16	IN multimer up=.;TRFRET interf=.;LEDGF integ conf=18
CC(C)C(=O)Nc1nnc(SCC(=O)NC2CCCC2)s1	.	.	.	93	33	/	/	TDP2 inh conf=.
COc1ccc(C(=O)Nc2ccc(S(=O)(=O)N3CCOCC3)cc2)cc1[N+](=O)[O-]	.	.	.	.	.	/	/
CC1CC(C)C(=O)C(C(CC2CC(=O)NC(=O)C2)OC(=O)CC(=O)c2ccccc2)C1 (configuration not stated)	.	.	.	.	.	/	/
SMILES	LEDGF integ inh	Rin1-Abl PPI inh	MBD2 DNA inh	UHRF1 binding	TDP2 inh	UHRF1 ctr MBD2	MBD2 confirm	others
O=C(Nc1c[nH]c(=O)[nH]c1=O)c1cc([N+](=O)[O-])cc([N+](=O)[O-])c1	.	.	29	.	.	.	.
O=C(NC1CCN(S(=O)(=O)c2cccc([N+](=O)[O-])c2)CC1)C1CCCCC1	.	.	.	.	.	/	/
O=C(O)CC(c1ccccc1)n1cccc1 (configuration not stated)	.	.	.	.	.	/	/
COc1ccc(-c2cc(=O)[nH][nH]2)cc1OC	42	.	16	.	87	.	.	TDP2 inh conf=.;IN multimer up=.;TRFRET interf=.;LEDGF integ conf=.
CC1(C)Cc2c(c(N3CCCC3)nc3sc4c(N5CCN(CCO)CC5)ncnc4c23)CO1	.	.	.	.	.	/	/
Cc1n[nH]c(=S)n(NC(=O)/C=C/C(=O)Nn2c(=S)[nH]nc(C)c2=O)c1=O	14	.	15	41	.	.	.	IN multimer up=.;TRFRET interf=.;LEDGF integ conf=29
O=c1[nH]c(=S)[nH]c2c1C(c1ccc(Br)cc1)c1c([nH]c(=S)[nH]c1=O)O2	82.9	.	104.7	107.3	53.2	104.4	88.4
N#CCCCc1cn(-c2cccc(-c3noc4c3C(=O)N(CC(=O)N3CCOCC3)CC4)c2)nn1	.	/	.	.	.	/	/
O=C(c1cccc(F)c1)N1CCN(S(=O)(=O)c2ccccc2)CC1	.	.	.	.	.	/	/
O=C(C1CCCN1S(=O)(=O)c1cccc([N+](=O)[O-])c1)N1CCN(c2ccccc2)CC1 (configuration not stated)	.	/	.	.	.	/	/
COc1ccc(-c2ccc(C(=O)Nc3cccc(F)c3)c3occc23)c(C)c1	.	.	.	.	.	/	/

Screens as filed in PubChem.
